According to ChEMBL document CHEMBL4152271, “Polypharmacological profile of 1,2-dihydro-2-oxo-pyridine-3-carboxamides in the endocannabinoid system” (Eur J Med Chem, 2018):
The source made the active and inactive calls. The rule behind the calls is not given here.

Columns and labels:
Cannabinoid receptor 2 [1] = target: T1, Cannabinoid receptor 2 (Homo sapiens, UniProt P34972); assay: Displacement of [3H]-CP55940 from human CB2 receptor expressed in CHO cell membranes after 90 mins
How it was run: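 Membranes expressing hCB1 or hCB2 (stably transfected CHO) in 50 mM Tris-HCl, 2.5 mM EDTA, 5 mM MgCl₂, 0.5% fatty acid-free BSA, pH 7.4. Nonspecific binding with 10 µM […]. GF/B filtration, radioactivity counted, Ki derived. Mean ± SD, at least 3 experiments in triplicate.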

Cannabinoid receptor 2 [2] = target: T1, Cannabinoid receptor 2; assay: Agonist activity at human CB2 receptor expressed in CHO cell membranes after 90 mins by [35S]GTPgammaS binding assay; assay type: functional
How it was run: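 Membranes (5 µg) of hCB2-expressing cells in 50 mM Tris-HCl, 3 mM MgCl₂, 0.2 mM EDTA, 100 mM NaCl, 0.5% fatty acid-free BSA, pH 7.4, with 10 µM GDP and 0.1 nM [³⁵S]GTPγS. Kept on ice, started by vehicle or compound, 90 min at 30 °C. Nonspecific binding with 10 µM GTPγS. Filtered on GF/B, radioactivity counted. At least three experiments in triplicate, mean ± SD.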

U-251 = assay: Cytotoxicity against human U251MG cells assessed as decrease in cell viability at 0.6 to 40 uM after 48 hrs by MTT assay; assay type: functional, cell-based
How it was run: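 U251MG (EMEM, 10% FBS) or U937 (RPMI 1640, 10% FBS) cells plated at 4x10³/well for 24h, then exposed to compounds (0–40 µM) for 48 h at 37°C. MTT reduction, formazan read at 595 nm. Viability as % of untreated control. Five independent experiments in triplicate, mean ± SD, ANOVA with Bonferroni.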

[3] = target: T2, Monoacylglycerol lipase ABHD6 (Homo sapiens, UniProt Q9BV23); assay: Inhibition of human ABHD6 expressed in HEK293 cells using 2-OG as substrate preincubated for 30 mins followed by substrate addition and measured after 5 mins by liquid scintillation spectroscopic method; assay type: cell-based
T2 sequence (Q9BV23 whole entry): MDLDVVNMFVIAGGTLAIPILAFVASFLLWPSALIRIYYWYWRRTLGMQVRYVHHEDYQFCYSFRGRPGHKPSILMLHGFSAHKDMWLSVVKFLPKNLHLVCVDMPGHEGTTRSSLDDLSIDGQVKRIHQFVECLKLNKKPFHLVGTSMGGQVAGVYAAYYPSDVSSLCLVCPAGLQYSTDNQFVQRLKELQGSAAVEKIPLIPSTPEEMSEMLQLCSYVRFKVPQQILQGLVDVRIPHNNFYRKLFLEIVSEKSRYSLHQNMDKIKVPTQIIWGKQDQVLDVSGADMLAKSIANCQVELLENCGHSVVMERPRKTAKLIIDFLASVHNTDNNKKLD
How it was run: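 Homogenate (40 µg) of HEK293 cells stably transfected with hABHD6 or hABHD12, compound preincubated 30 min at 37 °C in […], 0.1% BSA, pH 7.6. DMSO vehicle; WWL70 10 µM or THL 20 µM as positive controls. 10 µM 2-OG added for 5 min at 37 °C, stopped with CHCl₃:MeOH. Aqueous phase counted; no-enzyme blanks and non-transfected HEK293 hydrolysis subtracted.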

Cannabinoid receptor 1 = Cannabinoid receptor 1 (Homo sapiens, UniProt P21554); assay: Agonist activity at CB1 receptor in human U251MG cells assessed as upregulation of MICA/B expression at 10 uM after 24 hrs by cytofluorimetric method; assay type: functional, cell-based
How it was run: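 U251MG glioma cells seeded at 2x10⁴ cells/cm², grown 24h, washed, then exposed to vehicle or compound in complete medium for 24 h. 2x10⁵ cells stained with PE anti-MICA/B or isotype control, 20 min at 4°C, fixed in 1% formaldehyde. Flow cytometry read-out as MFI, 3 independent experiments, mean ± SD, ANOVA with Bonferroni.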

Cannabinoid receptor 1, sequence (P21554 whole entry): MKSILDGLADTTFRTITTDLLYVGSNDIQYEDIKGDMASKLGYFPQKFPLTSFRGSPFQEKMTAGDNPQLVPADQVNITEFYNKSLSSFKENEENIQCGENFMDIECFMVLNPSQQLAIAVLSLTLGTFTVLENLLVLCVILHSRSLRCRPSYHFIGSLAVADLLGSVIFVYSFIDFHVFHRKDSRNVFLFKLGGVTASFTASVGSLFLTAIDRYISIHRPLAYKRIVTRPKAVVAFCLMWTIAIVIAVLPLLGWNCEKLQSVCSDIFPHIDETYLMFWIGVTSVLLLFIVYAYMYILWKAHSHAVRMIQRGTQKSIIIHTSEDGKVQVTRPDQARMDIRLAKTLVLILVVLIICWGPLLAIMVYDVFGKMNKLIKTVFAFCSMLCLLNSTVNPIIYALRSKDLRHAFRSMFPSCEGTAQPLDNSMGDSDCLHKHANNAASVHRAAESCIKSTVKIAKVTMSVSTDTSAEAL
T1 sequence (P34972 whole entry): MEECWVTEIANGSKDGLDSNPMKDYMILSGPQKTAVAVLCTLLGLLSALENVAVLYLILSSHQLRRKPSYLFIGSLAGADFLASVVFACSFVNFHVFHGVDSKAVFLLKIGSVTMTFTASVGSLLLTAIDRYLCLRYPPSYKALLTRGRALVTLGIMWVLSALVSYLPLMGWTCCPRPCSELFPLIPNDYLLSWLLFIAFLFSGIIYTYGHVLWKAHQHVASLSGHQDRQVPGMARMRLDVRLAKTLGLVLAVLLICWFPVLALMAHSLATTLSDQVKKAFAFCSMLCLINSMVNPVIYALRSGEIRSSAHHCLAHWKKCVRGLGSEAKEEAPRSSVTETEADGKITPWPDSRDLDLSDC

Compound	Ki (Cannabinoid receptor 2 [1])	EC50 (Cannabinoid receptor 2 [2])	Activity (U-251)	IC50 [3]	Activity (Cannabinoid receptor 1)
Cc1c(Br)cn(Cc2ccc(F)cc2)c(=O)c1C(=O)NC1CCCCCC1	3.5 nM	1.1 nM	inactive	> 10000 nM	Active
COc1ccc(-c2cn(Cc3ccc(F)cc3)c(=O)c(C(=O)NC3CCCCCC3)c2C)cc1	7.9 nM	–	inactive	> 10000 nM	Active
Cc1c(Br)cnc(OCc2ccc(F)cc2)c1C(=O)NC1CCCCCC1	606 nM	687 nM	inactive	530 nM	Active
